Hits are enriched below; roughly 2% of the tested compounds scored in any of these assays.
FLuc inhib CS – inhibits firefly luciferase, flagging false hits in luciferase inhibition screens; P08659; ATPLite firefly luciferase biochemical luminescence, 10 min; inhibition, % at 10 µM; hit rate 1.5% among 200,000;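 active means inhibition above about 50% when tested at 10 µM, limit read from the data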
Target sequence (P08659 whole entry, looked up): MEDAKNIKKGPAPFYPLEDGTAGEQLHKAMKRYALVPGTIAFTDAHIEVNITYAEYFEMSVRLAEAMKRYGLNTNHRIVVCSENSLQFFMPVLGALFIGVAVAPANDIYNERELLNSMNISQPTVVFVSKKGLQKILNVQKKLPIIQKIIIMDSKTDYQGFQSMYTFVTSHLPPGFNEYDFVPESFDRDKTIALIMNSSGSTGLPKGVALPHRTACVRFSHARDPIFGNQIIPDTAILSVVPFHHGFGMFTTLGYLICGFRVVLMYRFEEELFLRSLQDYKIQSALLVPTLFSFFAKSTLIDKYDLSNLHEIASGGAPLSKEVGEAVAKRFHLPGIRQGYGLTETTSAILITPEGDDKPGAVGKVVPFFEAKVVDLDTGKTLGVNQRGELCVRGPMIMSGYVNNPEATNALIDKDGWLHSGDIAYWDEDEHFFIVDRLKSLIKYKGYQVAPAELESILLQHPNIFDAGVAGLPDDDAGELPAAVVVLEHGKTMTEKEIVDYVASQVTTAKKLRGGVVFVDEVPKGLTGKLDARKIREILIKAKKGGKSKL
PPC-1+TRAIL kill – PPC-1 cancer cell killing with TRAIL present; cell killing (% activity), % at 4 µM or 5 µM; PPC-1 cells + TRAIL, ATPLite viability luminescence; hit rate 0.41% among 220,000; AID 1443;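 active means cell killing above 50% in the first pass at 4 µM, then a duplicate retest at 5 µM averaging 50% or more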;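 further: plate controls were cells with TRAIL plus DMSO for no effect and medium-only wells lacking cells for full effect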
FLuc act counter – affects firefly luciferase, flagging false hits in luciferase stimulation screens. ATPlite luciferase biochemical, luminescence, 10 min; 0 = ATP-free wells, 1 = DMSO control. activation factor at 10 µM. 200,000 tested, under 10 active. AID 1027;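 active means luciferase activation factor, scaled between plate controls, of at least 2 with compound at 10 µM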
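System: Luciferase/luciferin detection reagent, cell-free biochemical luciferase assay | Medium: PBS buffer for ATP | Dosing: Test compounds dosed from 2 mM stocks in 100% DMSO | Timing: 10 min at ambient temperature | Signal: Luminescence measurement of luciferase light output | Evaluation: Luciferase activation, seen as luminescence increase over controls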
TRAIL sens C8 – caspase-8 TRAIL sensitization | inhibition (viability loss, TRAIL sensitization), % at 10 µM | AID 624354 | hit rate 1% among 360,000 | NB7+C8 cells + TRAIL, ATPlite viability luminescence;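 active means compounds causing at least 50% loss of cell viability in the single-dose screen, relative to plate controls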
HSP90 inh – blocks HSP90-mediated luciferase refolding in reticulocyte lysate; Rabbit reticulocyte lysate, luciferase refolding luminescence, 3 h; inhibition, % at 5.6 µM; hit rate 0.91% among 290,000;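 active means inhibition above the screen-wide mean plus 3 SD, computed separately per campaign, cut at about 16% in these data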;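 further: 0% = DMSO wells and 100% = 60 µM geldanamycin wells; inhibitors lower the luminescence because luciferase stays unfolded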
HSP90 confirm – HSP90 inhibition, confirmation assay; shares compounds with HSP90 inh; rabbit reticulocyte lysate, luciferase refolding luminescence, 3 h; inhibition, % at 5.9 µM; hit rate 64% among 2,300; in the data active means inhibition above about 18%;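 further: 0% = vehicle wells and 100% = reference inhibitor wells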
FLuc counter – firefly luciferase inhibition, HSP90 counter-screen; shares compounds with HSP90 inh; purified native firefly luciferase, luminescence; inhibition, % at 5.9 µM; hit rate 48% among 2,300; AID 1847;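 active means inhibition above the mean inhibition of all tested sample wells plus 3 SD, cut at about 10% in these data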;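 further: 0% = DMSO with luciferase and 100% = wells lacking luciferase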
The depositor's hits bear a star; . = not tested or not shown.

SMILES | FLuc inhib CS | PPC-1+TRAIL kill | FLuc act counter | TRAIL sens C8 | HSP90 inh | HSP90 confirm | FLuc counter
c1ccc(CNCCc2c[nH]c3ccccc23)cc1 | . | . | . | -5.2 | 2.4 | . | .
O=c1[nH]c(O)c(N=Nc2ccc3c(c2)OCCO3)c(=O)[nH]1 | 69.1* | 23.6 | 0.3 | 45.0 | 73.0* | 70.7* | 70.3*
CCc1ccc(CNCCc2c[nH]c3ccccc23)cc1 | . | . | . | 8.5 | 19.1* | 0.9 | -4.3
COc1ccc(OCCOc2cccc(C=C3C(=O)NC(=O)NC3=O)c2)cc1 | . | . | . | . | 24.9* | 44.9* | 30.4*
CN(C)C(=O)Oc1ccc(OCc2nc3ccccc3[nH]2)cc1 | 80.0* | 45.8 | 0.2 | 68.3* | 27.3* | 52.0* | 31.4*
O=c1c2ccccc2nc(/C=C/c2ccc(F)cc2)n1-c1ccccn1 | . | 19.9 | . | . | 26.4* | -8.5 | -11.5
CC(C)(C)n1cc(C(=O)c2ccc3ccccc3c2O)cn1 | 68.8* | 41.6 | 0.3 | 50.3* | 49.2* | 59.8* | 58.0*
OCC[n+]1c2ccccc2nc2ccc(N3CCOCC3)cc21 | . | 12.0 | . | 33.8 | 22.2* | 29.7* | 17.6*
COc1ccc(C=C2C(=O)NC(=S)NC2=O)cc1 | . | . | . | -15.6 | . | . | .
NCCCCCC(=O)OC1N=C(c2ccccc2Cl)c2cc(Br)ccc2NC1=O (centres undefined) | -3.8 | . | 1 | -8.7 | -0.9 | . | .
O=C(NCCN1CCCCC1)c1ccc(Cl)nc1Cl | -1.6 | 15.0 | 1 | 2.2 | 1.9 | . | .
COP(=O)(OC)C(NS(=O)(=O)c1ccccc1)C(Cl)(Cl)Cl (centres undefined) | -1.5 | 1.0 | 1 | 4.5 | -1.1 | . | .
C[n+]1c(-c2ccccc2)c2cc(N)ccc2c2ccc(N)cc21 | . | . | . | 17.6 | 38.9* | 9.1 | 1.5
C=CCNC(=O)c1c(N)n(Cc2ccco2)c2nc3ccccc3nc12 | -4.5 | -25.9 | 1 | -3.2 | 5.1 | . | .
CCCCn1c(NS(=O)(=O)c2ccccc2)c(C(=O)OCC)c2nc3ccccc3nc21 | -6.2 | 28.0 | 1.1 | 0.6 | 18.1* | -1.5 | -4.1
COCCCn1c(N)c(C(=O)NCc2ccco2)c2nc3ccccc3nc21 | . | -0.9 | . | . | 20.6* | 2.3 | -4.9
COCCNC(=O)c1c(N)n(Cc2ccco2)c2nc3ccccc3nc12 | -5.6 | -4.4 | 1.1 | 7.0 | 2.3 | . | .
CCOC(=O)c1ccc(NC(=O)C2C3C=CC(O3)C2C(=O)O)cc1 (centres undefined) | -6.6 | 4.6 | 1.1 | . | 35.2* | -8.3 | -14.9
Cc1cc(Cl)ccc1C(=O)C1CCCN(C2CCSCC2)C1 (centres undefined) | -2.6 | 1.7 | 1 | 23.1 | 2.4 | . | .
CC(C)(C)OC(=O)c1c(N)n(Cc2ccco2)c2nc3ccccc3nc12 | -4.0 | -16.9 | 1 | -2.8 | 28.6* | 5.8 | 2.5
COC(=O)C[C@]1(C(=O)OC)CN(C#N)N(c2ccc(Cl)cc2)C12c1ccccc1-c1ccccc12 | -5.4 | 47.9 | 1.1 | 91.3* | 32.2* | 58.7* | 1.0
CCc1c(C)nc(N)nc1N1N=C1SCCOc1ccccc1 | 3.6 | 14.7 | 1 | -6.5 | -1.4 | . | .
O=C(O)C1C2CCC(O2)C1C(=O)Nc1ccc(F)c(F)c1 (centres undefined) | . | . | . | 3.5 | -4.5 | . | .
